Data from ChEMBL document CHEMBL2176901, “Pyrrolo[3,4-h]quinolinones a new class of photochemotherapeutic agents” (Bioorg Med Chem, 2011).
Activity calls are given as the source filed them. No cut-off for these calls is given here.

Key:
[1] = system: HL-60; test: Phototoxicity in 2.5 J/cm'2 UV-A irradiated human HL60 cells after 72 hrs by MTT assay; type: functional, cell-based; details: HL-60, light or radiation study
In short: (§1)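 HL-60 and Jurkat (8×10³/well, RPMI-1640) and MCF-7, LoVo, NCTC-2544 (5×10³/well; DMEM or Ham's F12) preincubated 18 h at 37 °C, 5% CO₂. Compound in DMSO diluted in HBSS pH 7.2, 30 min at 37 °C, then UV-A at 2.5 or 3.75 J/cm². Medium replaced, 72 h incubation, MTT read-out. IC50 as mean ± SEM of three experiments.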

[2] = system: HL-60; test: Phototoxicity in 3.75 J/cm'2 UV-A irradiated human HL60 cells after 72 hrs by MTT assay; type: functional, cell-based; details: HL-60, light or radiation study; in short: as §1
[3] = system: Jurkat; test: Phototoxicity in 2.5 J/cm'2 UV-A irradiated human Jurkat cells after 72 hrs by MTT assay; type: functional, cell-based; details: light or radiation study; in short: as §1
[4] = system: Jurkat; test: Phototoxicity in 3.75 J/cm'2 UV-A irradiated human Jurkat cells after 72 hrs by MTT assay; type: functional, cell-based; details: light or radiation study
In short: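 Jurkat cells (8 × 10³/well) in RPMI-1640 with 10% FBS, held 18 h at 37 °C, 5% CO2. Compound stock in DMSO was diluted in HBSS pH 7.2 and added for 30 min at 37 °C. Cells were UV-A irradiated (lamp mainly 365 nm, 4.0 mW/cm²), then returned to medium for 72 h. MTT readout. IC50 is the mean ± SEM of three experiences.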

[5] = system: MCF7; test: Phototoxicity in 2.5 J/cm'2 UV-A irradiated human MCF7 cells after 72 hrs by MTT assay; type: functional, cell-based; details: MCF7, light or radiation study; in short: as §1
[6] = system: MCF7; test: Phototoxicity in 3.75 J/cm'2 UV-A irradiated human MCF7 cells after 72 hrs by MTT assay; type: functional, cell-based; details: MCF7, light or radiation study
In short: (§2)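 Seeded at 5 × 10³ cells/well with 10% FBS: MCF-7 and NCTC-2544 in DMEM, LoVo in Ham's F12. Pre-incubated 18 h at 37 °C, 5% CO2. Compound (DMSO stock diluted in HBSS pH 7.2) was applied for 30 min at 37 °C, then UV-A irradiation (mainly 365 nm, 4.0 mW/cm²). Medium was restored for 72 h before MTT. IC50 is the mean ± SEM of three experiences.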

[7] = system: LoVo; test: Phototoxicity in 2.5 J/cm'2 UV-A irradiated human LoVo cells after 72 hrs by MTT assay; type: functional, cell-based; details: light or radiation study; in short: as §1
[8] = system: LoVo; test: Phototoxicity in 3.75 J/cm'2 UV-A irradiated human LoVo cells after 72 hrs by MTT assay; type: functional, cell-based; details: light or radiation study; in short: as §2
[9] = Phototoxicity in 2.5 J/cm'2 UV-A irradiated human NCTC-2544 cells after 72 hrs by MTT assay; type: functional, cell-based; details: NCTC-2544, light or radiation study; in short: as §1
[10] = Phototoxicity in 3.75 J/cm'2 UV-A irradiated human NCTC-2544 cells after 72 hrs by MTT assay; type: functional, cell-based; details: NCTC-2544, light or radiation study; in short: as §2
[11] = Photodegradation of the compound in DMSO assessed as formation of photoproducts at 20 uM at 1.3 to 14.3 J/cm'2 UV-A irradiation; type: physicochemical
In short: (§3)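 Compound solutions at 20 μM in DMSO exposed to increasing UV-A doses (HPW 125 lamps, mainly 365 nm, 4.0 mW cm⁻²). Absorption spectra recorded after each dose; isosbestic points noted.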

[12] = system: Jurkat; test: Cell cycle arrest in UV-A irradiated human Jurkat cells assessed as accumulation at G1 phase at 5 uM after 24 hrs by propidium iodide based flow cytometry (reference value: 64.4 %); type: functional
In short: (§4)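 Exponentially growing Jurkat cells (5×10^5) irradiated with UV-A (365 nm lamp, 2.5 J/cm²) in presence of compound. After 24 h: fixed in ice-cold 70% ethanol, lysed with RNAse A, stained with PI (10 µg/ml), analysed by flow cytometry. Phases calculated on living cells; subG1 is hypodiploid DNA peak.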

[13] = system: Jurkat; test: Cell cycle arrest in UV-A irradiated human Jurkat cells assessed as accumulation at S phase at 5 uM after 24 hrs by propidium iodide based flow cytometry (reference value: 25.3 %); type: functional; in short: as §4
[14] = system: Jurkat; test: Cell cycle arrest in UV-A irradiated human Jurkat cells assessed as accumulation at G2/M phase at 5 uM after 24 hrs by propidium iodide based flow cytometry (reference value: 10.3 %); type: functional; in short: as §4
[15] = system: Jurkat; test: Cell cycle arrest in UV-A irradiated human Jurkat cells assessed as accumulation at Sub G1 phase at 5 uM after 24 hrs by propidium iodide based flow cytometry (reference value: 0.1 %); type: functional; in short: as §4
[16] = system: Jurkat; test: Cell cycle arrest in UV-A irradiated human Jurkat cells assessed as accumulation at G1 phase at 10 uM after 24 hrs by propidium iodide based flow cytometry (reference value: 64.4 %); type: functional; in short: as §4
[17] = system: Jurkat; test: Cell cycle arrest in UV-A irradiated human Jurkat cells assessed as accumulation at S phase at 10 uM after 24 hrs by propidium iodide based flow cytometry (reference value: 25.3 %); type: functional; in short: as §4
[18] = system: Jurkat; test: Cell cycle arrest in UV-A irradiated human Jurkat cells assessed as accumulation at G2/M phase at 10 uM after 24 hrs by propidium iodide based flow cytometry (reference value: 10.3 %); type: functional; in short: as §4
[19] = system: Jurkat; test: Cell cycle arrest in UV-A irradiated human Jurkat cells assessed as accumulation at Sub G1 phase at 10 uM after 24 hrs by propidium iodide based flow cytometry (reference value: 0.1 %); type: functional; in short: as §4
[20] = system: Jurkat; test: Induction of apoptosis in UV-A irradiated human Jurkat cells assessed as loss of mitochondrial membrane potential after 6 hrs by cytofluorimetric analysis; type: functional, cell-based
In short: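 Jurkat cells 6, 12 and 24 h after UV-A (2.5 J/cm²) with compound, resuspended in HBSS with JC-1 (1 μg/ml). Green (FL1) and orange (FL2) fluorescence collected by flow cytometry, ≥10000 events; cells with monomeric JC-1 counted as collapsed potential. Mean ± SEM of three experiments.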

[21] = system: Jurkat; test: Induction of apoptosis in UV-A irradiated human Jurkat cells assessed as increase in number of damaged lysosomes after 6 to 24 hrs by acridine orange- based flow cytometry; type: functional, cell-based
In short: (§5)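 Lysosomal stability in Jurkat cells 6, 12 and 24 h after UV-A (2.5 J/cm²) with compound. Cells resuspended in RPMI-1640 with 1 µM acridine orange; flow cytometry, excitation 488 nm, emission in FL3. Mean ± SEM of three experiments.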

[22] = system: Jurkat; test: Induction of apoptosis in UV-A irradiated human Jurkat cells assessed as increase in number of damaged lysosomes at 5 to 10 uM by acridine orange-based flow cytometry; type: functional, cell-based; in short: as §5
[23] = system: Nucleic Acid; test: Binding affinity to salmon testes DNA at drug/DNA ratio of 0.01 by linear dichroism analysis; type: nucleic-acid assay; details: Salmonidae
In short: (§6)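 Flow linear dichroism in 10 mM phosphate buffer pH 7.2. Samples oriented in a rotating cylindrical cuvette (0.14 cm path, 800 rpm) at several drug/DNA ratios.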

[24] = system: Nucleic Acid; test: Binding affinity to salmon testes DNA at drug/DNA ratio of 0.02 by linear dichroism analysis; type: nucleic-acid assay; details: Salmonidae; in short: as §6
[25] = system: Nucleic Acid; test: Binding affinity to salmon testes DNA at drug/DNA ratio of 0.03 by linear dichroism analysis; type: nucleic-acid assay; details: Salmonidae; in short: as §6
[26] = system: Nucleic Acid; test: Binding affinity to salmon testes DNA at 10 uM by fluorescence titration; type: nucleic-acid assay; details: Salmonidae
In short: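 Fluorimetric titration of compound (10 μM) with increasing stDNA (0 to 100 μM) in 10 mM phosphate buffer pH 7.2; quenching of compound fluorescence monitored.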

[27] = system: Jurkat; test: Induction of lipid peroxidation in 2.5 J/cm'2 UV-A irradiated human Jurkat cells assessed as increase in TBARS formation after 24 hrs by thiobarbituric acid assay; type: functional, cell-based
In short: (§7)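 Lipid peroxidation measured as MDA–thiobarbituric acid adducts, with BHT added to samples; calibrated to a 1,1,3,3-tetraethoxypropane standard curve; protein by Peterson method.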

[28] = system: Jurkat; test: Induction of lipid peroxidation in 3.75 J/cm'2 UV-A irradiated human Jurkat cells assessed as increase in TBARS formation after 24 hrs by thiobarbituric acid assay; type: functional, cell-based; in short: as §7
[29] = Photodegradation of the compound in DMSO assessed as formation of photoproducts at 20 uM at 1.3 to 15.2 J/cm'2 UV-A irradiation; type: physicochemical; in short: as §3

SMILES | IC50 [1] | IC50 [2] | IC50 [3] | IC50 [4] | IC50 [5] | IC50 [6] | IC50 [7] | IC50 [8] | IC50 [9] | IC50 [10] | Activity [12] | Activity [13] | Activity [14] | Activity [15] | Activity [16] | Activity [17] | Activity [18] | Activity [19] | Activity [23] | Activity [24] | other results
Cc1c2c(cn1Cc1ccccc1)CCc1cc(S(=O)(=O)c3ccccc3)c(=O)[nH]c1-2 | 4000 nM | 2500 nM | 13000 nM | 3000 nM | > 20000 nM | 7700 nM | > 20000 nM | > 20000 nM | > 20000 nM | 14400 nM | – | – | – | – | – | – | – | – | – | – | Stability [11]: Unstable
CCOC(=O)c1c2c(c(C)n1Cc1ccccc1)-c1[nH]c(=O)c(S(=O)(=O)c3ccccc3)cc1CC2 | 1200 nM | 800 nM | 2900 nM | 1900 nM | 3300 nM | 1400 nM | 4000 nM | 2300 nM | 4000 nM | 2500 nM | 53.8% | 41.8% | 4.4% | 3.8% | 44.8% | 54.4% | 0.8% | 12.5% | inactive | inactive | Activity [20]: Active; Activity [21]: Active; Activity [22]: Active; Activity [25]: inactive; Activity [26]: inactive; Activity [27]: Dose-dependent effect; Activity [28]: Dose-dependent effect
COc1nc2c(cc1S(=O)(=O)c1ccccc1)CCc1cn(C)cc1-2 | 1600 nM | 900 nM | 1000 nM | 200 nM | 2500 nM | 2000 nM | 1900 nM | 900 nM | 4900 nM | 1100 nM | 49.6% | 45.4% | 5% | 4% | 40.1% | 50.4% | 9.5% | 15.9% | inactive | inactive | Stability [29]: Unstable; Activity [25]: inactive; Activity [26]: inactive; Activity [27]: Dose-dependent effect; Activity [28]: Dose-dependent effect
